Test results as given in the RNAGym collection of RNA variant scans (doi:10.1002/anie.201605470).

B1: Osa-1-4 twister ribozyme (parent)
chain: CCGCCUAACACUGCCAAUGCCGGUCCCAAGCCCGGAUAAAAGUGGAGGGGGCGG

Variants of: B1
Assay: self-cleavage, relative activity (ratio to wild type); higher = more cleavage; co-transcriptional
Method in brief: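 A DNA template encoding a 54-nucleotide twister ribozyme from Oryza sativa was made so that each of the 48 positions downstream of the cleavage site carried 97 % wild-type base and 1 % of each other base. Transcription in vitro ran for 2 h at 37 °C, during which the ribozyme could cleave itself. Reverse transcription used a template-switching oligonucleotide, and the products were PCR-amplified and deep-sequenced. Each read was scored as cleaved or uncleaved by whether upstream sequence was present, and relative activity is the fraction cleaved normalised to wild type.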

Variant	self-cleavage
A28U G51U	0.2
A28U G51A	0.28
A28U G51C	0.08
A29G A7U	0.14
A29G A7C	0.03
A29G A7G	0.11
A29G A39G	0.09
A29G A39U	0.11
A29G A39C	0.06
A28U U37G	0.97
A28U U37A	0.68
A28U U37C	0.97
A29C C9A	0.02
A29C C9U	0.02
A29C C9G	0.05
A28U G42U	0.06
A28U G42A	0.16
A28U G42C	0.09
A28G U43G	0.09
A28G U43C	0.1
A28G U43A	0.14
A28U A46G	0.7
A28U A46U	0.08
A28U A46C	0.07

Variant	self-cleavage
A28U U43G	0.15
A28U U43C	0.15
A28U U43A	0.28
A29G A46C	0.03
A29G A46G	0.04
A29G A46U	0.04
A29G G19A	0.08
A28U A38U	0.87
A28U A38C	0.95
A28U A38G	0.92
A29G C27U	0.05
A29G C27G	0.06
A29G C27A	0.06
A29C G45A	0.02
A29C G45U	0.01
A29C G45C	0.01
A29C G44U	0.05
A29C G44A	0.04
A29C G44C	0.05
A28U A36C	0.21
A28U A36G	0.99
A28U A36U	0.94
A29C A41G	0.04
A29C A41U	0.05

Variant	self-cleavage
A29C A41C	0.05
A28U C14A	0.05
A28U C14G	0.07
A28U C14U	0.14
A29C U12C	0.03
A29C U12G	0.03
A29C U12A	0.05
A28U U12A	0.38
A28U U12C	0.13
A28U U12G	0.11
A29C C25A	0.04
A29C C25U	0.03
A29C C25G	0.02
A29C G51A	0.03
A29C G51U	0.03
A29C G51C	0.02
A29G A41G	0.12
A29G A41U	0.46
A29G A41C	0.21
A29C C52G	0.05
A29C C52A	0.06
A29C C52U	0.06
A29G C52A	0.16
A29G C52U	0.34

Variant	self-cleavage
A29G C52G	0.22
A29C C31A	0.02
A29C C31U	0.02
A29C C31G	0.02
A28U G54C	0.71
A28U G54U	0.72
A28U G54A	0.66
A28U C20G	0.09
A28U C20U	0.95
A28U C20A	0.9
A28U	0.96
A29C G42C	0.02
A29C G42A	0.03
A29C G42U	0.01
A28U C15U	0.1
A28U C15G	0.14
A28U C15A	0.11
A29G C21U	0.17
A29G C21G	0.07
A29G C21A	0.1
A28U U24C	0.09
A28U U24A	0.08
A28U U24G	0.02
A29G A36U	0.32

Variant	self-cleavage
A29G A36G	0.47
A29G A36C	0.07
A28U C32U	0.1
A28U C32A	0.07
A28U C32G	0.1
A28U G23A	0.14
A28U G23C	0.05
A28U G23U	0.07
A29C A8C	0.04
A29C A8G	0.03
A29C A8U	0.02
A29C G48A	0.01
A29C G48U	0.01
A29C G48C	0.02
A28U C9A	0.16
A28U C9G	0.35
A28U C9U	0.57
A28U C27U	0.15
A28U C27A	0.09
A28U C27G	0.05
A29C A46G	0.02
A29C A46C	0.02
A29C A46U	0.02
A29G A40G	0.07

Variant	self-cleavage
A29G A40U	0.15
A29G A40C	0.04
A29C G54U	0.08
A29C G54C	0.04
A29C G54A	0.03
A29C U24G	0.02
A29C U24A	0.04
A29C U24C	0.09
A29C C32U	0.03
A29C C32G	0.03
A29C C32A	0.03
A29C G22C	0.03
A29C G22A	0.08
A29C G22U	0.05
A28U C33G	0.05
A28U C33U	0.49
A28U C33A	0.08
A28U G13C	0.02
A28U G13A	0.06
A28U G13U	0.03
A29C C33G	0.01
A29C C33A	0.04
A29C C33U	0.03
A29C C15A	0.02

Variant	self-cleavage
A29C C15G	0.04
A29C C15U	0.03
A29G C33G	0.15
A29G C33A	0.05
A29G C33U	0.07
A29C	0.05
A29G	0.4
A29G C25G	0.04
A29G C25A	0.04
A29G C25U	0.08
A29C U37G	0.06
A29C U37C	0.04
A29C U37A	0.04
A29C C26A	0.02
A29C C26U	0.03
A29C C26G	0.02
A28U A39G	0.79
A28U A39U	0.76
A28U A39C	0.63
A29G C14A	0.04
A29G C14G	0.08
A29G C14U	0.06
A28U G34C	0.18
A28U G34A	0.39

Variant	self-cleavage
A28U G34U	0.28
A29C G47C	0.02
A29C G47U	0.03
A29C G47A	0.02
A28U A8U	0.09
A28U A8C	0.06
A28U A8G	0.18
A29C A40G	0.02
A29C A40U	0.04
A29C A40C	0.02
A29G C11U	0.11
A29G C11G	0.07
A29G C11A	0.08
A29C G49A	0.02
A29C G49U	0.02
A29C G49C	0.01
A28U C52G	0.96
A28U C52U	0.97
A28U C52A	0.93
A29C C21G	0.02
A29C C21U	0.06
A29C C21A	0.04
A28U A40U	0.2
A28U A40G	0.24

Variant	self-cleavage
A28U A40C	0.04
A29G C15U	0.05
A29G C15A	0.06
A29G C15G	0.08
A29C G34A	0.04
A29C G34U	0.03
A29C G34C	0.03
A29C A36G	0.07
A29C A36C	0.03
A29C A36U	0.04
A29C C20A	0.03
A29C C20U	0.08
A29C C20G	0.02
A28U G50A	0.42
A28U G50C	0.81
A28U G50U	0.95
A28U G47A	0.09
A28U G47U	0.1
A28U G47C	0.06
A28U A29G	0.08
A28U A29U	0.06
A28U A29C	0.03
A29C G53U	0.03
A29C G53C	0.02

Variant	self-cleavage
A29C G53A	0.03
A29C C14A	0.02
A29C C14G	0.02
A29C C14U	0.03
A28U C31U	0.19
A28U C31A	0.03
A28U C31G	0.07
A28U G44C	0.78
A28U G44A	0.74
A28U G44U	0.49
A29C C27G	0.02
A29C C27A	0.04
A29C C27U	0.02
A29C C11G	0.02
A29C C11U	0.04
A29C C11A	0.04
A29G G13A	0.04
A29G G13C	0.01
A29G G13U	0.03
A29G A8G	0.11
A29G A8U	0.07
A29G A8C	0.04
A28U G48A	0.06
A28U G48U	0.06

Variant	self-cleavage
A28U G48C	0.06
A28U G22C	0.06
A28U G22A	0.34
A28U G22U	0.2
A29C G35A	0.04
A29C G35U	0.05
A29C G35C	0.02
A29C G30U	0.02
A29C G30A	0.02
A29C G30C	0.01
A29C G19C	0.02
A29C G19U	0.03
A29C G19A	0.04
A29C U43G	0.05
A29C U43A	0.03
A29C U43C	0.03
A29G C20U	0.28
A29G C20A	0.33
A29G C20G	0.04
A29C G50U	0.04
A29C G50C	0.03
A29C G50A	0.05
A28U G35C	0.15
A28U G35A	0.73

Variant	self-cleavage
A28U G35U	0.71
A29C G13A	0.02
A29C G13U	0.01
A29C G13C	0.01
A29G C26U	0.08
A29G C26A	0.04
A29G C26G	0.1
A28U A7U	0.07
A28U A7C	0.04
A28U A7G	0.13
A29C A7U	0.01
A29C A7C	0.03
A29C A7G	0.03
A28U U18G	0.91
A28U U18C	0.73
A28U U18A	0.91
A29G C9A	0.05
A29G C9G	0.09
A29G C9U	0.06
A28U G53C	0.08
A28U G53U	0.15
A28U G53A	0.42
A28U G49C	0.06
A28U G49A	0.08

Variant	self-cleavage
A28U G49U	0.09
A28U C25A	0.07
A28U C25U	0.28
A28U C25G	0.05
A29G C31U	0.12
A29G C31A	0.02
A29G C31G	0.05
A29C G23A	0.05
A29C G23C	0.02
A29C G23U	0.02
A29C A38C	0.04
A29C A38U	0.03
A29C A38G	0.04
A28U G30U	0.04
A28U G30A	0.04
A28U G30C	0.05
A28U G45C	0.06
A28U G45U	0.07
A28U G45A	0.09
A28U C26G	0.1
A28U C26U	0.22
A28U C26A	0.04
A29C A39C	0.04
A29C A39U	0.03

Variant	self-cleavage
A29C A39G	0.03
A28U A41C	0.79
A28U A41G	0.29
A28U A41U	0.93
A28U G19U	0.13
A28U G19C	0.07
A28U G19A	0.24
A28U C21G	0.07
A28U C21U	0.93
A28U C21A	0.16
A29C U18G	0.06
A29C U18A	0.04
A29C U18C	0.04
A29G C32G	0.07
A29G C32A	0.04
A29G C32U	0.06
A29G A38U	0.16
A29G A38G	0.15
A29G A38C	0.16
A28U C11U	0.7
A28U C11A	0.27
A28U C11G	0.12
